Experimental findings from ChEMBL document CHEMBL4354797, “Novel Pyrazolo[4,3- d]pyrimidine as Potent and Orally Active Inducible Nitric Oxide Synthase (iNOS) Dimerization Inhibitor with Efficacy in Rheumatoid Arthritis Mouse Model” (J Med Chem, 2019) are described below.

The structures appear in SMILES notation. Active and inactive are the calls of the source. No cut-off for these calls is given here.

The test system of this experiment is RAW264.7. The experiment can be described thus: Antiinflammatory activity in mouse RAW264.7 cells assessed as inhibition of LPS-induced NO production at 10 uM preincubated for 1 hr followed by LPS addition and measured after 24 hrs by Griess reagent-based assay relative to control. It is filed as functional. A digest of the protocol: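 RAW 264.7 cells pretreated with compound for 1 h, then LPS 1 µg/mL for 24 h. Single-point inhibition at 10 µM. IC50 by regression of inhibition over several concentrations. At least three independent experiments.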
In general terms: Griess reagent forms a coloured azo dye with nitrite.
In general, inhibition refers to the drop in the measured response relative to a control, in per cent. `CCCc1nn(C)c2c(Nc3ccc(C(=O)OC)cc3)nc(/C=C/c3ccccc3)nc12`: the inhibition at 10 µM came to 42.4%.
The same measure, in the same setting: under `CCCc1nn(C)c2c(N3CCCC3)nc(/C=C/c3cc(OC)c(OC)c(OC)c3)nc12` stands 15.5%.
Still for that read-out and setting: in the case of `CCCc1nn(C)c2c(Nc3ccc(Cl)cc3)nc(/C=C/c3cc(OC)c(OC)c(OC)c3)nc12` it was 25.3%; in that of `CCCc1nn(C)c2c(NCc3ccc(C(F)(F)F)cc3)nc(/C=C/c3ccco3)nc12`, 50.2%.
As to `CCCc1nn(C)c2c(NC(C)C)nc(/C=C/c3ccco3)nc12`, the inhibition at 10 µM is 37.7%.
In the case of `CCCc1nn(C)c2c(N3CCOCC3)nc(/C=C/c3cc(OC)c(OC)c(OC)c3)nc12`, the inhibition at 10 µM was 81%.
On to `CCCc1nn(C)c2c(N3CCOCC3)nc(/C=C/c3ccccc3)nc12`, for which the inhibition at 10 µM is 10.2%.
On the same count and under the same terms, in the case of `CCCc1nn(C)c2c(N3CCCCC3)nc(/C=C/c3cc(OC)c(OC)c(OC)c3)nc12` it was 16.3%; in that of `CCCc1nn(C)c2c(NCc3ccc(Br)cc3)nc(/C=C/c3ccco3)nc12`, 40.6%; in that of `CCCc1nn(C)c2c(Nc3ccc(C(=O)N4CCN(CC)CC4)cc3)nc(/C=C/c3cc(OC)c(OC)c(OC)c3)nc12`, 15.4%.
Same read-out and setting: under `CCCc1nn(C)c2c(NCCc3ccccc3Cl)nc(/C=C/c3ccco3)nc12` stands 70.8%.
The same measure, in the same setting: under `CCCc1nn(C)c2c(NCc3ccc(OC)cc3)nc(/C=C/c3cc(OC)c(OC)c(OC)c3)nc12` stands 73.1%; under `CCCc1nn(C)c2c(NCCc3ccccc3Cl)nc(/C=C/c3ccccc3)nc12`, 14.3%; under `CCCc1nn(C)c2c(Nc3ccc(OC(F)(F)F)cc3)nc(/C=C/c3cc(OC)c(OC)c(OC)c3)nc12`, 16.4%.
Turning to `CCCc1nn(C)c2c(NCc3ccccc3Cl)nc(/C=C/c3cc(OC)c(OC)c(OC)c3)nc12`, the inhibition at 10 µM was 90%.
`CCCc1nn(C)c2c(Nc3cccc(C(F)(F)F)c3)nc(/C=C/c3cc(OC)c(OC)c(OC)c3)nc12`: the inhibition at 10 µM came to 38.2%.
In the case of `CCCc1nn(C)c2c(N(C)C)nc(/C=C/c3ccco3)nc12`, the inhibition at 10 µM was 30.6%.
With `CCCc1nn(C)c2c(N(C)C)nc(-c3cc(OC)c(OC)c(OC)c3)nc12`, the inhibition at 10 µM was 21.2%.
Regarding `CCCc1nn(C)c2c(Nc3ccc(C(F)(F)F)cc3)nc(/C=C/c3cc(OC)c(OC)c(OC)c3)nc12`, the inhibition at 10 µM came to 37.8%.
On the same count and under the same terms, under `CCCc1nn(C)c2c(Nc3ccccc3)nc(/C=C/c3cc(OC)c(OC)c(OC)c3)nc12` stands 48.1%; under `CCCc1nn(C)c2c(NCCc3cccc(Cl)c3)nc(/C=C/c3cc(OC)c(OC)c(OC)c3)nc12`, 80%.
`CCCc1nn(C)c2c(NCCc3ccc(OC)cc3)nc(-c3cc(OC)c(OC)c(OC)c3)nc12`: the inhibition at 10 µM worked out at 10.2%.
On the same count and under the same terms, under `CCCc1nn(C)c2c(N3CCCCC3)nc(-c3cc(OC)c(OC)c(OC)c3)nc12` stands 7.6%; under `CCCCNC(=O)c1ccc(Nc2nc(/C=C/c3cc(OC)c(OC)c(OC)c3)nc3c(CCC)nn(C)c23)cc1`, 35.9%.
In the case of `CCCCNC(=O)c1ccc(Nc2nc(-c3cc(OC)c(OC)c(OC)c3)nc3c(CCC)nn(C)c23)cc1`, the inhibition result is “inactive”.
For `CCCc1nn(C)c2c(Nc3cccc(C(F)(F)F)c3)nc(/C=C/c3ccco3)nc12`, the inhibition at 10 µM was found to be 8.9%.
As for `CCCc1nn(C)c2c(Nc3ccc(OC)cc3)nc(/C=C/c3cc(OC)c(OC)c(OC)c3)nc12`, the inhibition at 10 µM was 63.2%.
The same measure, in the same setting: under `CCCc1nn(C)c2c(Nc3ccc(C(=O)NC(C)(C)C)cc3)nc(/C=C/c3cc(OC)c(OC)c(OC)c3)nc12` stands 10.6%; under `CCCc1nn(C)c2c(NCCc3ccccc3)nc(/C=C/c3cc(OC)c(OC)c(OC)c3)nc12`, 86.1%.
Turning to `CCCc1nn(C)c2c(Nc3cccc(C)c3)nc(-c3cc(OC)c(OC)c(OC)c3)nc12`, the inhibition entry was “inactive”.
On to `CCCc1nn(C)c2c(NCCc3ccccc3F)nc(/C=C/c3ccco3)nc12`, for which the inhibition at 10 µM amounted to 73%.
On the same count and under the same terms, under `CCCc1nn(C)c2c(NCCc3ccc(Cl)cc3)nc(/C=C/c3ccccc3)nc12` stands 10.7%; under `CCCc1nn(C)c2c(NCCc3ccc(O)cc3)nc(/C=C/c3cc(OC)c(OC)c(OC)c3)nc12`, 15%; under `CCCc1nn(C)c2c(Nc3ccc(C(=O)OC)cc3)nc(-c3cc(OC)c(OC)c(OC)c3)nc12`, 17.3%.
With `CCCc1nn(C)c2c(Nc3cccc(C(F)(F)F)c3)nc(/C=C/c3ccccc3)nc12`, the inhibition at 10 µM was 14.6%.
In the case of `CCCc1nn(C)c2c(NCc3ccc(F)cc3)nc(/C=C/c3ccco3)nc12`, the inhibition at 10 µM is 50.7%.
Take `CCCc1nn(C)c2c(NCc3cccc(OC)c3)nc(/C=C/c3cc(OC)c(OC)c(OC)c3)nc12`: the inhibition at 10 µM came out at 70.9%.
Still for that read-out and setting: in the case of `CCCc1nn(C)c2c(Nc3ccccc3Br)nc(/C=C/c3cc(OC)c(OC)c(OC)c3)nc12` it was 38.5%; in that of `CCCc1nn(C)c2c(NCc3ccccc3OC)nc(/C=C/c3ccco3)nc12`, 38.4%; in that of `CCCc1nn(C)c2c(NCc3ccc(Cl)cc3)nc(/C=C/c3cc(OC)c(OC)c(OC)c3)nc12`, 67.2%.
As for `CCCc1nn(C)c2c(Nc3ccc(C(=O)N4CCN(CC)CC4)cc3)nc(-c3cc(OC)c(OC)c(OC)c3)nc12`, the inhibition at 10 µM was found to be 27.6%.
Regarding `CCCc1nn(C)c2c(NCc3ccc(Br)cc3)nc(/C=C/c3cc(OC)c(OC)c(OC)c3)nc12`, the inhibition at 10 µM came out at 53.9%.
As for `CCCc1nn(C)c2c(NCc3ccccc3Cl)nc(/C=C/c3ccco3)nc12`, the inhibition at 10 µM amounted to 54.8%.
Same read-out and setting: under `CCCc1nn(C)c2c(N(C)C)nc(/C=C/c3cc(OC)c(OC)c(OC)c3)nc12` stands 82.1%.
In the case of `CCCc1nn(C)c2c(Nc3cccc(C(F)(F)F)c3)nc(-c3cc(OC)c(OC)c(OC)c3)nc12`, the inhibition entry is “inactive”.
With `CCCc1nn(C)c2c(NC(C)CC)nc(/C=C/c3cc(OC)c(OC)c(OC)c3)nc12` (stereo not drawn), the inhibition at 10 µM was 75%.
The same measure, in the same setting: in the case of `CCCc1nn(C)c2c(Nc3ccc(Br)cc3)nc(/C=C/c3cc(OC)c(OC)c(OC)c3)nc12` it was 33%; in that of `CCCc1nn(C)c2c(NCCc3ccccc3)nc(-c3cc(OC)c(OC)c(OC)c3)nc12`, 20.2%; in that of `CCCc1nn(C)c2c(N(C)C)nc(/C=C/c3ccccc3)nc12`, 27.1%.
With `CCCc1nn(C)c2c(NCc3ccco3)nc(/C=C/c3ccco3)nc12`, the inhibition at 10 µM was 52.3%.
Still for that read-out and setting: in the case of `CCCc1nn(C)c2c(Nc3cccc(C)c3)nc(/C=C/c3cc(OC)c(OC)c(OC)c3)nc12` it was 25.8%; in that of `CCCc1nn(C)c2c(Nc3ccccc3)nc(-c3cc(OC)c(OC)c(OC)c3)nc12`, 22.2%; in that of `CCCc1nn(C)c2c(Nc3cccc(Br)c3)nc(/C=C/c3cc(OC)c(OC)c(OC)c3)nc12`, 31%.
Same read-out and setting: under `CCCc1nn(C)c2c(N3CCCC3)nc(/C=C/c3ccccc3)nc12` stands 6.3%; under `CCCc1nn(C)c2c(NCCc3ccccc3)nc(/C=C/c3ccco3)nc12`, 36.4%; under `CCCc1nn(C)c2c(NCCc3ccccc3Cl)nc(/C=C/c3cc(OC)c(OC)c(OC)c3)nc12`, 46.9%.
On the same count and under the same terms, under `CCCc1nn(C)c2c(NCCc3ccccc3)nc(/C=C/c3ccccc3)nc12` stands 48.6%; under `CCCc1nn(C)c2c(Nc3ccc(C(=O)OC)cc3)nc(/C=C/c3cc(OC)c(OC)c(OC)c3)nc12`, 10.3%.
In the case of `CCCc1nn(C)c2c(Nc3ccccc3C)nc(/C=C/c3cc(OC)c(OC)c(OC)c3)nc12`, the inhibition at 10 µM is 54.4%.
Regarding `CCCc1nn(C)c2c(N3CCOCC3)nc(-c3cc(OC)c(OC)c(OC)c3)nc12`, the inhibition at 10 µM was found to be 5.2%.
With `CCCc1nn(C)c2c(NCc3ccc(Cl)cc3)nc(/C=C/c3ccccc3)nc12`, the inhibition at 10 µM was 24.2%.
On the same count and under the same terms, under `CCCc1nn(C)c2c(Nc3ccc(F)c(C(F)(F)F)c3)nc(/C=C/c3cc(OC)c(OC)c(OC)c3)nc12` stands 82.6%; under `CCCc1nn(C)c2c(NCc3ccco3)nc(/C=C/c3cc(OC)c(OC)c(OC)c3)nc12`, 62.1%; under `CCCc1nn(C)c2c(NC)nc(-c3cc(OC)c(OC)c(OC)c3)nc12`, 21.6%.
Still for that read-out and setting: in the case of `CCCc1nn(C)c2c(Nc3cccc(C)c3)nc(/C=C/c3ccco3)nc12` it was 8.9%; in that of `CCCc1nn(C)c2c(NCc3ccc(OC)cc3)nc(/C=C/c3ccco3)nc12`, 43.8%.
The same measure, in the same setting: in the case of `CCCc1nn(C)c2c(NCCc3ccccc3F)nc(/C=C/c3ccccc3)nc12` it was 43.9%.
Regarding `CCCc1nn(C)c2c(NCc3cccc(OC)c3)nc(/C=C/c3ccco3)nc12`, the inhibition at 10 µM was found to be 35.6%.
The same measure, in the same setting: in the case of `CCCc1nn(C)c2c(NCc3ccc(F)cc3)nc(/C=C/c3cc(OC)c(OC)c(OC)c3)nc12` it was 69.7%.
On the same count and under the same terms, under `CCCc1nn(C)c2c(NCCc3ccccc3F)nc(/C=C/c3cc(OC)c(OC)c(OC)c3)nc12` stands 85%; under `CCCc1nn(C)c2c(NCCc3ccc(OC)cc3)nc(/C=C/c3ccccc3)nc12`, 48%; under `CCCc1nn(C)c2c(N3CCN(CC)CC3)nc(/C=C/c3ccccc3)nc12`, 10.2%.
As to `CCCc1nn(C)c2c(NCCc3ccc(Cl)cc3)nc(-c3cc(OC)c(OC)c(OC)c3)nc12`, the inhibition at 10 µM was 22.2%.
Same read-out and setting: in the case of `CCCc1nn(C)c2c(N3CCN(CC)CC3)nc(/C=C/c3cc(OC)c(OC)c(OC)c3)nc12` it was 28.3%.
As to `CCCc1nn(C)c2c(Nc3ccc(C(=O)O)cc3)nc(/C=C/c3cc(OC)c(OC)c(OC)c3)nc12`, the inhibition at 10 µM is 15.3%.
`CCCc1nn(C)c2c(Nc3cccc(C)c3)nc(/C=C/c3ccccc3)nc12`: the inhibition at 10 µM came to 15.3%.
Same read-out and setting: in the case of `CCCc1nn(C)c2c(NCCCN3CCOCC3)nc(/C=C/c3ccccc3)nc12` it was 42.4%.
Consider `CCCc1nn(C)c2c(N3CCCCC3)nc(/C=C/c3ccccc3)nc12`, for which the inhibition at 10 µM is 7.7%.
